A word on the IC50: it is the midpoint of a concentration-inhibition curve. In general, clearance refers to the rate of elimination divided by the concentration. A word on the bioavailability: it is the share of a dose that reaches the circulation, judged against a reference dose that is usually intravenous. Read a high bioavailability as much systemic uptake. As a reminder, the inhibition in vivo is the share of the control response that was lost under treatment.

The values that follow come from ChEMBL document CHEMBL1149691, “Identification of a novel class of selective Tpl2 kinase inhibitors: 4-Alkylamino-[1,7]naphthyridine-3-carbonitriles” (Bioorg Med Chem, 2007).

Series [1] in a line: Inhibition of Tpl2 kinase assessed as MEK phosphorylation by ELISA. On the set-up: species or system Homo sapiens. An outline of the steps:
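Tpl2 (0.4 nM) incubated with 35 nM GST-MEK1 substrate and 50 µM ATP in pH 7.2 Mops buffer with MgCl2, DTT, β-glycerophosphate, EGTA and orthovanadate, 1 h at 30 °C, 1% DMSO final; stopped with EDTA. GST-MEK1 captured on anti-GST plates, phospho-Ser217/221 detected by anti-phospho-MEK1 and Eu-labelled secondary (DELFIA); IC50 by curve fitting.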
(In general: In an ELISA, binding on a coated surface is turned into a signal by an enzyme label.)

For another series, the system named is Monocyte. Briefly: Inhibition of LPS-induced TNFalpha production in human monocytes. Format: functional, cell-based. An outline of the steps:
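Monocytes enriched from buffy coat by antibody-cocktail negative selection and two Histopaque-1077 separations, plated at 800,000 cells/well in RPMI/0.5% FBS at 37 °C/5% CO2. Compounds in DMSO added 30 min before LPS at 10 ng/mL, ~3 h incubation; supernatant TNF-α by ELISA or electrochemiluminescence.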

Series [2] addresses Epidermal growth factor receptor (Homo sapiens, UniProt P00533). Briefly: Inhibition of EGFR kinase autophosphorylation in A431 cells.
The next series has as its system Blood. Briefly: Inhibition of LPS-induced TNFalpha production in human blood. Format: functional, tissue-based. An outline of the steps: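 Heparinized blood from healthy male volunteers diluted 1–5 in RPMI/3% FCS at 37 °C; compounds (in DMSO, 1.0% final) added 30 min before LPS at 10 ng/mL, ~3 h incubation. Plasma TNF-α measured by ELISA or electrochemiluminescence.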

A short description of series [3]: Clearance in Sprague-Dawley rat. Format: ADME, organism-based. The following applies: in vivo.
Series [4] is described as follows: Inhibition of PKA. The arrangement: species or system Homo sapiens.
Series [5] is described as follows: Bioavailability in Sprague-Dawley rat. The class given is ADME, organism-based. The following applies: in vivo.
The nature of series [6]: Inhibition of S6 kinase. The arrangement: species or system Homo sapiens.
Series [7] deals with T1, MAP kinase p38 (Homo sapiens, UniProt O15264+Q15759+Q16539+P53778). Briefly: Inhibition of P-p38 kinase in human monocytes. The class given is cell-based.
A short description of series [8]: Inhibition of MEK. On the set-up: species or system Homo sapiens.
Series [9] addresses T1, MAP kinase p38. Briefly: Inhibition of p38 kinase. The class given is protein assay.
The test system of series [10] is Mus musculus. The series is described as follows: Inhibition of LPS-induced TNFalpha production in C57B1/6 mouse at 25 mg/kg, ip. Format: functional. To be noted: C57B1/6, ip, route intraperitoneal. The procedure, abridged: (§1)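 Female C57Bl/6 mice, 8–10 weeks old; compound (10 or 25 mg/kg) or vehicle given ip, then 1 h later LPS plus D-galactosamine in PBS ip (2 and […] final). Mice euthanized with CO2 1.5 h after challenge and bled by cardiac puncture; serum TNF-α compared with vehicle.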

The target of series [11] is MAP kinase-activated protein kinase 2 (Homo sapiens) (UniProt P49137). The series is described as follows: Inhibition of MK2 at 40 uM.
Series [12] deals with T2, Proto-oncogene tyrosine-protein kinase Src (Homo sapiens, UniProt P12931). The series is described as follows: Inhibition of Src kinase at 40 uM.
The species named for a further series is Homo sapiens. Briefly: Inhibition of CAMK2 at 40 uM.
A further series addresses Protein kinase C (PKC). Briefly: Inhibition of PKC. On the set-up: species or system Homo sapiens.
Series [13] deals with Mus musculus. Briefly: Inhibition of LPS-induced TNFalpha production in C57B1/6 mouse at 10 mg/kg, ip. Format: functional. The following applies: C57B1/6, ip, route intraperitoneal. The procedure, abridged:
as §1

Series [14] concerns the target T2, Proto-oncogene tyrosine-protein kinase Src. The series is described as follows: Inhibition of Src kinase.
Series [15] has as its target T1, MAP kinase p38. The series is described as follows: Inhibition of P-p38 kinase in human monocytes at 40 uM. The class given is cell-based.

The source made the active and inactive calls. No cut-off for these calls is given here.

Sequence of Epidermal growth factor receptor (P00533 whole entry): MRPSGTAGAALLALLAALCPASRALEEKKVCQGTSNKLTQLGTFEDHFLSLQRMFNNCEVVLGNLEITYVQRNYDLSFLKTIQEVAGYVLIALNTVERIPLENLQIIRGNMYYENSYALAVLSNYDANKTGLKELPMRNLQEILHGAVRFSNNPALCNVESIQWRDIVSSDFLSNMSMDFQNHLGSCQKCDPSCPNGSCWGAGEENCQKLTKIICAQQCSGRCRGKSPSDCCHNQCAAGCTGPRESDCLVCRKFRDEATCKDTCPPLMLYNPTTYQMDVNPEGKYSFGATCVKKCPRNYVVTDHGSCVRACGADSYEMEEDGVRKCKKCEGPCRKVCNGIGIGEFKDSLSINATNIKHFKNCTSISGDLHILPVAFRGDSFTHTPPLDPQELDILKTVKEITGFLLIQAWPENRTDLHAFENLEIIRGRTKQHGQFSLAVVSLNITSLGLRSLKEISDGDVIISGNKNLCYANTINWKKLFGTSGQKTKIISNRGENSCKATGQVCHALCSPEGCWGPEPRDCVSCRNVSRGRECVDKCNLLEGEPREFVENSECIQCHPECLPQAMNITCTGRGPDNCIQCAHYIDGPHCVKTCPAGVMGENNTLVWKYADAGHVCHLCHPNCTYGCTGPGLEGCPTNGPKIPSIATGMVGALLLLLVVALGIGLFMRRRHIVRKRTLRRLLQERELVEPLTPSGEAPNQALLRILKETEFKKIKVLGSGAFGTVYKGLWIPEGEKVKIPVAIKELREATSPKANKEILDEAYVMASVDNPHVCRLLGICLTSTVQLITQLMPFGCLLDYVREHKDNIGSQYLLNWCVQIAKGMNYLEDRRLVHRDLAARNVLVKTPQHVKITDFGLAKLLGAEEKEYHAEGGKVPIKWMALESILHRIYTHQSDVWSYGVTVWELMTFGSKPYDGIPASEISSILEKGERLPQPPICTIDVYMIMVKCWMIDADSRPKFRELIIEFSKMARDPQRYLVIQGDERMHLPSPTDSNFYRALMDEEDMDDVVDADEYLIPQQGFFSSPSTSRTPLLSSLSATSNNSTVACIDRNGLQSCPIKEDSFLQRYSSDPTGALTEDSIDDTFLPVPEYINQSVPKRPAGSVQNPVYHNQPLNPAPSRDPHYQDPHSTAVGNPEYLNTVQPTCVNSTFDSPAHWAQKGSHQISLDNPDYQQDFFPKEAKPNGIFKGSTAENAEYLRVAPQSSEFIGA
Sequence of MAP kinase-activated protein kinase 2 (Homo sapiens) (P49137 whole entry, looked up): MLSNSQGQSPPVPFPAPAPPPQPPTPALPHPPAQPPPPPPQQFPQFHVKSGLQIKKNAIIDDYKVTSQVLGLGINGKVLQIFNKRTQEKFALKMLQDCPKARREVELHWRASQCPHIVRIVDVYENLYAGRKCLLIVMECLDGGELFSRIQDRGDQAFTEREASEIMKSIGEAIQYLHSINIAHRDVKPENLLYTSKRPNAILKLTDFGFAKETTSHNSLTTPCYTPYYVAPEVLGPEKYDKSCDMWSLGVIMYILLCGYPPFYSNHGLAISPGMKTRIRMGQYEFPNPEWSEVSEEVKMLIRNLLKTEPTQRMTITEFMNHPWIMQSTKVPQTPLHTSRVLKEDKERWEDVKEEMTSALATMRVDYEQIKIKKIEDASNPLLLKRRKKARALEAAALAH
T2 sequence (P12931 2-536 limits assumed): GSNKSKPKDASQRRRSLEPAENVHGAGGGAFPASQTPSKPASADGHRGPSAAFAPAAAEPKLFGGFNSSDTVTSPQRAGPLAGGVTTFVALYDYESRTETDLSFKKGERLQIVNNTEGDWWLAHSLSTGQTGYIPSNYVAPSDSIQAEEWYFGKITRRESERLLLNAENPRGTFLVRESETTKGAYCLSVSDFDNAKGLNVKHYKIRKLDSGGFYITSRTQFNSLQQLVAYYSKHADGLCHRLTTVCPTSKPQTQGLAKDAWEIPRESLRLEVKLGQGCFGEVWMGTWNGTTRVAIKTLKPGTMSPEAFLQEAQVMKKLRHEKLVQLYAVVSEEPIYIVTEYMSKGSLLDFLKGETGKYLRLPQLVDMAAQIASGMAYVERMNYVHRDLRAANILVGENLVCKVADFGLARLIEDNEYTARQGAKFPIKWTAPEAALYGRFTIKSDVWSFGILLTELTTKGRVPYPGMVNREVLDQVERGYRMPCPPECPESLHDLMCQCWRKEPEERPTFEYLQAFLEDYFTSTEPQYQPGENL

On to `CS(=O)(=O)Nc1cccc(Nc2c(C#N)cnc3cnc(NCCN4CCOCC4)cc23)c1`, for which the IC50 in [1] is more than 10 µM.

In the case of `N#Cc1cnc2ccc(NCCN3CCOCC3)cc2c1Nc1ccc(F)c(Cl)c1`, the IC50 in [1] is 1 µM.

For the molecule `CCC(C)(C)Nc1c(C#N)cnc2cnc(NCc3cccnc3)cc12`, the IC50 is 0.8 µM in the series with Monocyte, more than 40 µM in [2], 0.36 µM in [1] and 4.5 µM in the series on Blood.

Turning to `N#Cc1cnc2cnc(NC3CCCC3)cc2c1Nc1ccc(F)c(Cl)c1`, the IC50 in [1] amounted to 7.6 µM.

As to `N#Cc1cnc2ccc(NCc3cccnc3)cc2c1NC1CCCCCC1`, in [1], the IC50 came out at 2.6 µM.

Turning to `CC(C)(C)Nc1c(C#N)cnc2ccc(NCc3ccn[nH]3)cc12`, the IC50 in series [1] came to 1.6 µM.

Turning to `N#Cc1cnc2cnc(NCc3cccnc3)cc2c1NC1CCCCC1`, the IC50 is 0.5 µM in the series with Monocyte, more than 40 µM in [2], 0.47 µM in [1] and 4.7 µM with Blood.

`N#Cc1cnc2cnc(NCCN3CCOCC3)cc2c1Nc1cccc(C(N)=O)c1`: the IC50 in series [1] is more than 10 µM.

Take `N#Cc1cnc2ccc(NCc3cccc[n+]3[O-])cc2c1NC1CCCC1`: in [1], the IC50 worked out at 1.3 µM.

Consider `N#Cc1cnc2cnc(NCCN3CCOCC3)cc2c1Nc1cccc(C(=O)O)c1`, for which the IC50 in series [1] was more than 10 µM.

Regarding `N#Cc1cnc2cnc(NC3CCCCCC3)cc2c1Nc1ccc(F)c(Cl)c1`, in [1], the IC50 amounted to 5.2 µM.

As for `N#Cc1cnc2ccc(NCc3cccnc3)cc2c1Nc1ccc(F)c(Cl)c1`, the IC50 in series [1] turned out to be 0.018 µM.

Regarding `N#Cc1cnc2cnc(NCc3cccnc3)cc2c1NC1CCCC1`, the IC50 in the series on Monocyte was 0.6 µM; in series [2], more than 40 µM; in series [1], 0.32 µM; in the series with Blood, 7.7 µM. In series [3], this molecule returned a clearance of 28 mL/min/kg.

On to `N#Cc1cnc2cnc(NCCN3CCOCC3)cc2c1Nc1ccc(F)c(F)c1`, for which the IC50 in [1] amounted to 3.6 µM.

For the molecule `N#Cc1cnc2ccc(NCc3ccn[nH]3)cc2c1NC1CCCC1`, the IC50 in series [1] was 1.6 µM.

`N#Cc1cccc(CNc2ccc3ncc(C#N)c(NC4CCCC4)c3c2)c1`: the IC50 in [1] came out at 2.2 µM.

On to `Cn1ccnc1CNc1ccc2ncc(C#N)c(NC(C)(C)C)c2c1`, for which, in [1], the IC50 was 3 µM.

For `CS(=O)(=O)c1cccc(CNc2ccc3ncc(C#N)c(NC4CCCC4)c3c2)c1`, in [1], the IC50 stood at 2.9 µM.

As for `N#Cc1cnc2ccc(NCc3ccccc3)cc2c1NC1CCCC1`, the IC50 in series [1] was 21 µM.

With `N#Cc1cnc2ccc(NCc3c[nH]cn3)cc2c1Nc1ccc(F)c(Cl)c1`, the IC50 is 5.84 µM in [4]; 0.6 µM with Monocyte; more than 10 µM in series [6]; 2.11 µM against MAP kinase p38 [7]; 2.4 µM in [8]; 30 µM against MAP kinase p38 [9]. On Protein kinase C (PKC), the IC50 is more than 10 µM. Also, the bioavailability in series [5] worked out at 1%. This molecule yielded a clearance in series [3] of 97 mL/min/kg. This molecule also registered an inhibition in vivo at 25 mg/kg in the series with Mus musculus [10] of 71%. The result (in series [11]; in series [12]; in the series listed under Homo sapiens) was inactive.

Turning to `N#Cc1cnc2cnc(NCc3cccnc3)cc2c1NC1CC1`, the IC50 was more than 40 µM in series [2] and 2.8 µM in series [1].

In the case of `CC(C)(C)Nc1c(C#N)cnc2cnc(NCc3cccnc3)cc12`, the IC50 in the series with Monocyte was 0.6 µM; in series [2], more than 40 µM; in [1], 0.63 µM; in the series with Blood, 4.2 µM. This molecule had a clearance in [3] of 50 mL/min/kg.

On to `C[C@@H](Nc1cc2c(Nc3ccc(F)c(Cl)c3)c(C#N)cnc2cn1)c1ccccc1`, for which the IC50 in series [1] is 0.05 µM.

As to `N#Cc1cnc2cnc(NCc3cccnc3)cc2c1NC1CCNCC1`, the IC50 in series [1] is more than 40 µM.

For the molecule `N#Cc1cnc2ccc(NCc3cccnc3)cc2c1NC1CCCC1`, the IC50 in series [1] was 2.4 µM.

`N#Cc1cnc2cnc(Nc3ccc(F)c(Cl)c3)cc2c1NC1CCCC1`: the IC50 in series [1] was 8 µM.

Turning to `CC(C)(C)Nc1c(C#N)cnc2ccc(NCc3cccc[n+]3[O-])cc12`, the 50% inhibitory concentration (IC50) in series [1] amounted to 1.3 µM.

In the case of `CC(C)(C)Nc1c(C#N)cnc2ccc(NCc3cccc(S(C)(=O)=O)c3)cc12`, in series [1], the IC50 was found to be 2.9 µM.

With `N#Cc1cnc2cnc(NCc3cccnc3)cc2c1Nc1ccc(F)c(Cl)c1`, the IC50 in the series with Monocyte was 1.1 µM; in [1], 0.05 µM; in the series with Blood, more than 20 µM.

For `N#Cc1cnc2cnc(NCCN3CCOCC3)cc2c1Nc1cccc(Oc2ccccc2)c1`, the IC50 in series [1] is 11.5 µM.

On to `N#Cc1cnc2cnc(NCc3cccnc3)cc2c1NC1CCCCCC1`, for which the IC50 in [4] was more than 40 µM; in the series on Monocyte it was 0.5 µM; in series [2] it was more than 20 µM; in series [6], more than 40 µM; in [1], 0.16 µM; in series [14], 38 µM. Moreover, the IC50 in series [8] is more than 40 µM; in the series with Blood it was 4.5 µM; at Protein kinase C (PKC) it was more than 40 µM. Also, in the series on Mus musculus [13], at 10 mg/kg the inhibition in vivo was 86%. Besides, the bioavailability in series [5] was 14%. The molecule further showed a clearance in series [3] of 30 mL/min/kg. Also, the outcome (on MAP kinase p38 [15]; in series [11]; in the series listed under Homo sapiens) was inactive.

For the molecule `N#Cc1ccccc1CNc1ccc2ncc(C#N)c(NC3CCCC3)c2c1`, the IC50 in series [1] is 1.7 µM.

As for `Cn1ccnc1CNc1ccc2ncc(C#N)c(NC3CCCC3)c2c1`, in [1], the IC50 was 3 µM.

For `CC(C)(C)Nc1c(C#N)cnc2ccc(NCc3cccc(C#N)c3)cc12`, in series [1], the half-maximal inhibitory concentration (IC50) amounted to 1.7 µM.

For the molecule `C#CC(C)(C)Nc1c(C#N)cnc2cnc(NCc3cccnc3)cc12`, the IC50 in the series on Monocyte came to 2 µM; in series [1], 0.27 µM. Besides, the result with Blood was inactive.

As to `C[C@H](Nc1cc2c(NC3CCCCCC3)c(C#N)cnc2cn1)c1ccccc1`, the IC50 in series [1] turned out to be 0.92 µM.

Take `N#Cc1cnc2cnc(NCCN3CCOCC3)cc2c1Nc1ccc(F)cc1`: in series [1], the IC50 was found to be 10.7 µM.

As for `CC(C)(C)Nc1c(C#N)cnc2ccc(NCc3ccc(S(N)(=O)=O)cc3)cc12`, the IC50 in series [1] was 7.3 µM.

`N#Cc1cnc2cnc(NCCN3CCOCC3)cc2c1Nc1ccc(Nc2ccccc2)cc1`: the IC50 in [1] was determined as 7.6 µM.

Take `N#Cc1cnc2cnc(NCc3cccnc3)cc2c1Nc1ccccc1`: the IC50 with Monocyte was 1.1 µM; in series [2], less than 5 µM; in [1] it was 0.4 µM; in the series on Blood it was 20 µM.

Regarding `N#Cc1cnc2cnc(NCCN3CCOCC3)cc2c1Nc1ccc(Oc2ccccc2)cc1`, the IC50 in series [1] was 0.38 µM.

In the case of `N#Cc1cnc2cnc(NCCN3CCOCC3)cc2c1Nc1cccc(I)c1`, the IC50 in series [1] turned out to be 7.1 µM.

In the case of `N#Cc1cnc2ccc(NCCN3CCOCC3)cc2c1Nc1ccc(Oc2ccccc2)cc1`, in series [1], the IC50 was determined as 0.25 µM.

For `N#Cc1cnc2ccc(NCc3ccc(S(N)(=O)=O)cc3)cc2c1NC1CCCC1`, in series [1], the IC50 was determined as 7.3 µM.

For `N#Cc1cnc2ccc(NCCN3CCOCC3)cc2c1NC1CCCC1`, the IC50 in [1] was 19.7 µM.

With `N#Cc1cnc2cnc(NCCN3CCOCC3)cc2c1Nc1ccc([N+](=O)[O-])cc1`, in [1], the IC50 came to 7 µM.

As for `C[C@H](Nc1cc2c(N(C)C3CCCCCC3)c(C#N)cnc2cn1)c1ccccc1`, the IC50 in [1] was more than 40 µM.

Turning to `CC(C)(C)Nc1cc2c(Nc3ccc(F)c(Cl)c3)c(C#N)cnc2cn1`, in series [1], the IC50 is more than 40 µM.
